ChEMBL document CHEMBL2417418, “Synthesis and evaluation of novel 3-(3,5-dimethylbenzyl)uracil analogs as potential anti-HIV-1 agents” (Bioorg Med Chem, 2013)
pEC50: −log10 of the molar value.

What was measured:
[1] = Selectivity index, ratio of CC50 for human MT4 cells to EC50 for HIV1 3B; type: toxicity, cell-based; conditions: read-out: Ratio CC50/EC50
Method in brief: (§1)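 SI computed as CC50/EC50. Both values come from parallel MTT readings after 4 days at 37 °C. CC50 is from mock-infected MT-4 cells; EC50 is from MT-4 cells infected with HIV-1 IIIB at MOI 0.1, as 50% protection from cytopathogenicity.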

[2] = Cytotoxicity against human MT4 cells after 4 days by MTT assay; type: cell-based
Method in brief: (§2)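 Mock-infected MT-4 cells (1 ×10^5 cells/mL, RPMI 1640 + 10% heat-inactivated FBS) cultured with various compound concentrations in parallel with the antiviral assay, 4 days at 37 °C, 5% CO2. Viability read by MTT. CC50 is the concentration cutting uninfected-cell viability by 50%.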

[3] = tested on: Human immunodeficiency virus 1; experiment: Antiviral activity against HIV1 3B infected in human MT4 cells assessed as protection against viral-induced cytopathogenicity after 4 days by MTT assay; type: functional, organism-based; conditions: Human immunodeficiency virus 1, 3B, MT4, 96 h
[4] = tested on: Human immunodeficiency virus 1; experiment: Antiviral activity against HIV1 infected in human MT4 cells; type: functional, organism-based; conditions: Human immunodeficiency virus 1, MT4
[5] = Selectivity index, ratio of CC50 for human MT4 cells to EC50 for HIV1; type: toxicity, cell-based; conditions: read-out: Ratio CC50/EC50; method in brief: as §1
[6] = Cytotoxicity against human MT4 cells; type: cell-based; method in brief: as §2

Row | Compound | selectivity ratio [1] | CC50 at 96 h [2] | pEC50 [3] | pEC50 [4] | selectivity ratio [5] | CC50 [6]
1 | Cc1cc(C)cc(Cn2c(=O)cc(N)n(Cc3ccccn3)c2=O)c1 | > 443 | > 100 µM | 6.64 | – | – | –
2 | Cc1cc(C)cc(Cn2c(=O)cc(N)n(Cc3ccncc3)c2=O)c1 | > 2860 | > 100 µM | 7.52 | – | – | –
3 | Cc1cc(C)cc(Cn2c(=O)cc(N=[N+]=[N-])n(Cc3ccccc3)c2=O)c1 | – | – | – | 7.17 | 685 | 45.9 µM
4 | Cc1cc(C)cc(Cn2c(=O)cc(N)n(Cc3ccccc3)c2=O)c1 | – | – | – | 7.16 | 661 | 45.6 µM
5 | CC(=O)Nc1cc(=O)n(Cc2cc(C)cc(C)c2)c(=O)n1Cc1ccccc1 | – | > 100 µM | < 4.00 | – | – | –
6 | CNc1cc(=O)n(Cc2cc(C)cc(C)c2)c(=O)n1Cc1ccccc1 | 9 | 65 µM | 5.15 | – | – | –
7 | Cc1cc(C)cc(Cn2c(=O)cc(N(C)C)n(Cc3ccccc3)c2=O)c1 | – | 48 µM | < 4.32 | – | – | –
8 | Cc1cc(C)cc(Cn2c(=O)cc(N3CCCC3)n(Cc3ccccc3)c2=O)c1 | – | 31 µM | < 4.51 | – | – | –
9 | Cc1cc(C)cc(Cn2c(=O)cc(N3CCCCC3)n(Cc3ccccc3)c2=O)c1 | – | 47 µM | < 4.33 | – | – | –
10 | Cc1cc(C)cc(Cn2c(=O)cc(N3CCNCC3)n(Cc3ccccc3)c2=O)c1 | – | 16 µM | < 4.80 | – | – | –
11 | Cc1cc(C)cc(Cn2c(=O)cc(N3CCOCC3)n(Cc3ccccc3)c2=O)c1 | – | > 100 µM | < 4.00 | – | – | –
12 | Cc1cc(C)cc(Cn2c(=O)cc(NC3CC3)n(Cc3ccccc3)c2=O)c1 | – | > 100 µM | < 4.00 | – | – | –
13 | Cc1cc(C)cc(Cn2c(=O)cc(NC3CCCCC3)n(Cc3ccccc3)c2=O)c1 | – | 74 µM | < 4.13 | – | – | –
14 | Cc1cc(C)cc(Cn2c(=O)cc(NCc3ccccc3)n(Cc3ccccc3)c2=O)c1 | – | > 100 µM | < 4.00 | – | – | –
15 | Cc1cc(C)cc(Cn2c(=O)cc(N=[N+]=[N-])n(CC#N)c2=O)c1 | – | 60 µM | 5.46 | – | – | –
16 | Cc1cc(C)cc(Cn2c(=O)cc(N=[N+]=[N-])n(Cc3ccccn3)c2=O)c1 | > 457 | > 100 µM | 6.66 | – | – | –
17 | Cc1cc(C)cc(Cn2c(=O)cc(N=[N+]=[N-])n(Cc3ccncc3)c2=O)c1 | 1160 | 59 µM | 7.30 | – | – | –
18 | Cc1cc(C)cc(Cn2c(=O)cc(N)n(CC#N)c2=O)c1 | – | > 100 µM | < 4.00 | – | – | –
19 | Cc1ccnc2c1NC(=O)c1cccnc1N2C1CC1 [NEVIRAPINE] | – | – | – | – | > 1640 | –
20 | Cc1cn([C@H]2C[C@H](N=[N+]=[N-])[C@@H](CO)O2)c(=O)[nH]c1=O [ZIDOVUDINE] | > 2770 | > 100 µM | 7.40 | – | – | –
